Structures can show the parent of a compound that is named as a salt. Where two headings read alike, the source gives them in different places.
Assays:
[1] = type: in vivo, human; conditions: for half-life / AUC(0-t) / Cmax / Tmax: human, plasma, 4 mg; for half-life: oral, Geometric mean (%CV) terminal half-life, N = 4; for AUC(0-t) / Cmax / Tmax: po, single 4-mg oral dose, n = 15; for AUC(0-t): Geometric mean AUC0-216 (%CV); for Cmax: Geometric mean Cmax (%CV); for Tmax: Median Tmax (range)
Outline: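 Randomized 2-period, 2-sequence crossover: 4-mg immediate-release capsule on day 1 and day 15, either fasted (~10 h overnight) or fed (high-fat meal begun ≥30 min predose), alternating between periods; no food 4 h postdose. Plasma sampled predose to 216 h, LC-MS/MS (linear 0.5–500 ng/mL). Noncompartmental parameters; log AUC0-216 and Cmax by ANOVA (treatment, sequence, period fixed; patient-within-sequence random), back-transformed LS-mean ratios with 90% CIs.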

[2] = Safety and tolerability; type: in vivo, human
Outline: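 Adverse events recorded throughout treatment and up to 30 days after last dose or start of subsequent antineoplastic therapy, graded by NCI CTCAE v4.03. Safety population comprised all patients given at least 1 dose of test compound (single 4-mg oral doses on days 1 and 15, fasted/fed crossover).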

[3] = Biopharmaceutics Classification System; type: physicochemical; conditions: from solubility and permeability
[4] = cited from earlier work
[5] = ref Takeda, data on file; cited from earlier work
[6] = ref Takeda, data on file; cited from earlier work; remark: listed apart in the source
[7] = under physiological conditions; cited from earlier work
[8] = healthy volunteers and patients with advanced solid tumors; cited from earlier work
[9] = fed vs fasted, ANOVA on log-transformed values

CC(C)C[C@H](NC(=O)CNC(=O)c1cc(Cl)ccc1Cl)B(O)O [ixazomib]
Ratio of period 2 AUC to period 1 AUC (period effect) ([1]; ANOVA analysis, period 2 (day 15) vs period 1 (day 1)): 2.21
Delay of median Tmax under fed conditions compared with fasted state ([1]; fed vs fasted): approximately 3 hours
Reduction in peak plasma concentration (Cmax) ([1]; fed vs fasted): 69%
Reduction in total systemic exposure (AUC) ([1]; fed vs fasted): 28%
Least-squares geometric mean ratio (90%CI) of AUC0-216 (test/reference) [1, 9]: 0.72 (0.58‐0.89)
Least-squares geometric mean ratio (90%CI) of Cmax (test/reference) [1, 9]: 0.31 (0.21‐0.45)
half-life ([1]; day 1, fasted): 7.88 days
half-life ([1]; day 1, fed): 8.25 days
AUC(0-t) ([1]; fasted (reference)): 1470 ng·h/mL
AUC(0-t) ([1]; fed (test)): 999 ng·h/mL
Cmax ([1]; fasted (reference)): 77 ng/mL
Cmax ([1]; fed (test)): 22.8 ng/mL
Tmax ([1]; fasted (reference), immediate-release capsule): 1.02 h
Tmax ([1]; fed (test, high-calorie high-fat meal)): 4 h
On-study deaths considered related to ixazomib ([2]; 3 on-study deaths): None
Drug-related, reversible grade 1 peripheral neuropathy ([2]; 24 patients): 1 case
Patients with TEAEs resulting in dose reduction ([2]; 24 patients): 4%
Patients with any-grade drug-related TEAEs ([2]; 24 patients): 83%
Patients with any-grade drug-related fatigue ([2]; 24 patients): 25%
Patients with any-grade drug-related nausea ([2]; 24 patients): 50%
Patients with any-grade drug-related vomiting ([2]; 24 patients): 58%
Patients with at least 1 grade ≥3 TEAE ([2]; 24 patients): 54%
Patients with at least 1 grade ≥3 drug-related TEAE ([2]; 24 patients): 21%
Patients with drug-related serious AE ([2]; 24 patients): 8%
Patients with grade ≥3 drug-related anemia ([2]; 24 patients): 8%
Patients with grade ≥3 drug-related dehydration ([2]; 24 patients): 4%
Patients with grade ≥3 drug-related fatigue ([2]; 24 patients): 4%
Patients with grade ≥3 drug-related peripheral edema ([2]; 24 patients): 4%
Patients with grade ≥3 drug-related vomiting ([2]; 24 patients): 4%
Patients with vomiting leading to dose modification ([2]; 24 patients): 8%
AE leading to discontinuation ([2]; safety population N = 24): 7 (29) n (%)
Any AE ([2]; safety population N = 24): 24 (100) n (%)
Any drug-related AE ([2]; safety population N = 24): 20 (83) n (%)
Any drug-related grade ≥3 AE ([2]; safety population N = 24): 5 (21) n (%)
Any drug-related serious AE ([2]; safety population N = 24): 2 (8) n (%)
Any grade ≥3 AE ([2]; safety population N = 24): 13 (54) n (%)
Any serious AE ([2]; safety population N = 24): 12 (50) n (%)
Any-grade drug-related AE: anemia ([2]; safety population N = 24): 4 (17) n (%)
Any-grade drug-related AE: asthenia ([2]; safety population N = 24): 2 (8) n (%)
Any-grade drug-related AE: chills ([2]; safety population N = 24): 2 (8) n (%)
Any-grade drug-related AE: constipation ([2]; safety population N = 24): 2 (8) n (%)
Any-grade drug-related AE: decreased appetite ([2]; safety population N = 24): 3 (13) n (%)
Any-grade drug-related AE: diarrhea ([2]; safety population N = 24): 3 (13) n (%)
Any-grade drug-related AE: fatigue ([2]; safety population N = 24): 6 (25) n (%)
Any-grade drug-related AE: nausea ([2]; safety population N = 24): 12 (50) n (%)
Any-grade drug-related AE: thrombocytopenia ([2]; safety population N = 24): 2 (8) n (%)
Any-grade drug-related AE: vomiting ([2]; safety population N = 24): 14 (58) n (%)
Any-grade drug-related AE: weight loss ([2]; safety population N = 24): 4 (17) n (%)
Grade ≥3 drug-related AE: anemia ([2]; safety population N = 24): 2 (8) n (%)
Grade ≥3 drug-related AE: dehydration ([2]; safety population N = 24): 1 (4) n (%)
Grade ≥3 drug-related AE: fatigue ([2]; safety population N = 24): 1 (4) n (%)
Grade ≥3 drug-related AE: peripheral edema ([2]; safety population N = 24): 1 (4) n (%)
Grade ≥3 drug-related AE: vomiting ([2]; safety population N = 24): 1 (4) n (%)
On-study deaths ([2]; safety population N = 24): 3 (13) n (%)
Any-grade drug-related AE: rash ([2]; safety population N = 24, includes follicular rash, intermittent dark skin lesion, macular rash, maculopapular rash, pruritus): 5 (21) n (%)
Biopharmaceutics Classification System (BCS) class [3]: class 3
Absolute oral bioavailability ([4]; 226 adult cancer patients, immediate-release capsules, estimated): 60%
Dose and time dependence of PK [4]: dose‐ and time‐independent PK
Solubility [5]: highly soluble
Permeability [6]: moderate

CC(C)C[C@H](NC(=O)CNC(=O)c1cc(Cl)ccc1Cl)B1OC(=O)C(CC(=O)O)(CC(=O)O)O1 [ixazomib citrate]
Hydrolysis to the biologically active boronic acid, ixazomib [7]: rapid hydrolysis

CS(=O)(=O)CCNCc1ccc(-c2ccc3ncnc(Nc4ccc(OCc5cccc(F)c5)c(Cl)c4)c3c2)o1 [lapatinib]
Change in bioavailability when administered with a high-fat breakfast [8]: large increases

Reference: article PMC5069578 (Journal of Clinical Pharmacology, 2016)
